The source made the active and inactive calls.

The source of these data is ChEMBL document CHEMBL2021777 (J Med Chem, 2012).

The target of data set [1] is T1, Neuronal acetylcholine receptors; alpha-3/beta-4, alpha-5, beta-2 (Homo sapiens) (UniProt P17787+P30926+P32297+P30532). As to the kind of experiment: Agonist activity at alpha3beta4alpha5beta2 in human SH-SY5Y cells at 10 uM by 86Rb+ flux assay. The data set is classed as functional, cell-based. A digest of the protocol: (§1)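 Human neuroblastoma SH-SY5Y cells endogenously express α3β4* nAChRs (α3, β4, probably α5, sometimes β2); their α7 receptors give no signal under these conditions. Cells were kept at low passage (1−26 from frozen stocks). Function was read as 86Rb+ efflux, with agonist and antagonist modes tested up to 10 μM.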

The target in data set [2] is T1, Neuronal acetylcholine receptors; alpha-3/beta-4, alpha-5, beta-2 (Homo sapiens). Put plainly: Antagonist activity at alpha3beta4alpha5beta2 in human SH-SY5Y cells at 10 uM by 86Rb+ flux assay. The class given is functional, cell-based. A digest of the protocol: as §1
Data set [3] deals with T2, Acetylcholine receptor; alpha1/beta1/delta/gamma (Homo sapiens) (UniProt P02708+P07510+P11230+Q07001). Put plainly: Agonist activity at human alpha1beta1gammadelta nAChR expressed in TE671/RD cells at 10 uM by 86Rb+ flux assay. The class given is functional, cell-based. A digest of the protocol:
(§2)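 Human clonal TE671/RD cells endogenously express muscle-type α1*-nAChRs (α1, β1, γ, δ). Cells were kept at low passage (1−26 from frozen stocks). Function was read as 86Rb+ efflux, with agonist and antagonist modes tested up to 10 μM.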

The target of data set [4] is T2, Acetylcholine receptor; alpha1/beta1/delta/gamma (Homo sapiens). Put plainly: Antagonist activity at human alpha1beta1gammadelta nAChR expressed in TE671/RD cells at 10 uM by 86Rb+ flux assay. The data set is classed as functional, cell-based. A digest of the protocol: as §2
In data set [5] the target is T3, Neuronal acetylcholine receptor; alpha3/beta4 (Rattus norvegicus, UniProt P04757+P12392). Put plainly: Displacement of [3H] epibatidine from rat alpha3beta4 nAChR by beta scintillation counting. The class given is protein-complex assay.
Data set [6] deals with T4, Neuronal acetylcholine receptor; alpha4/beta2 (Homo sapiens, UniProt P17787+P43681). As to the kind of experiment: Antagonist activity at human alpha4beta2 nAChR expressed in SH-EP1 cells assessed as inhibition of carbamylcholine induced 86Rb+ ion efflux preincubated for 10 mins prior to carbamylcholine-induction measured after 5 mins by flip-plate technique. The data set is classed as functional, cell-based. A digest of the protocol: (§3)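 SH-EP1 human epithelial cells stably transfected with separate human α4 and β2 subunit cDNAs express a mixed population of high-sensitivity (2:3 α4:β2) and low-sensitivity (3:2) α4β2-nAChRs. Cells were kept at low passage (1−26 from frozen stocks). Function was read as 86Rb+ ion flux.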

Data set [7] deals with Neuronal acetylcholine receptor; alpha2/beta4 (Rattus norvegicus, UniProt P12389+P12392). Put plainly: Displacement of [3H] epibatidine from rat alpha2beta4 nAChR by beta scintillation counting. The data set is classed as protein-complex assay.
Data set [8] deals with Neuronal acetylcholine receptor; alpha3/beta2 (Rattus norvegicus, UniProt P04757+P12390). As to the kind of experiment: Displacement of [3H] epibatidine from rat alpha3beta2 nAChR by beta scintillation counting. The class given is protein-complex assay.
Data set [9] has as its target T4, Neuronal acetylcholine receptor; alpha4/beta2. Put plainly: Antagonist activity at human high sensitive and low sensitive alpha4beta2 nAChR expressed in SH-EP1 cells assessed as inhibition of carbamylcholine induced 86Rb+ ion efflux preincubated for 10 mins prior to carbamylcholine-induction measured after 5 mins by flip-plate technique relative to control. The class given is functional, cell-based. A digest of the protocol: as §3

Data set [10] deals with T5, Neuronal acetylcholine receptor; alpha4/beta2 (Rattus norvegicus, UniProt P09483+P12390). As to the kind of experiment: Displacement of [3H] epibatidine from rat alpha4beta2* nAChR in rat forebrain by beta scintillation counting.
For data set [11], the target named is T4, Neuronal acetylcholine receptor; alpha4/beta2. Put plainly: Agonist activity at human high sensitive and low sensitive alpha4beta2 nAChR expressed in SH-EP1 cells assessed as 86Rb+ ion efflux by flip-plate technique relative to sazetidine-A. The class given is functional, cell-based. In a few lines: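 SH-EP1-hα4β2 cells (stably transfected human α4 and β2, low passage 1−26) express mixed high- and low-sensitivity α4β2-nAChRs. Efficacy was measured by 86Rb+ flux on this mixed population. High-sensitivity efficacy was extrapolated by defining a reference agonist as 100% full agonist at the HS receptor.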

The target is the same in data set [12]. As to the kind of experiment: Agonist activity at human alpha4beta2 nAChR expressed in SH-EP1 cells assessed as 86Rb+ ion efflux after 9.5 mins by flip-plate technique. The class given is functional, cell-based. A digest of the protocol: as §3
Data set [13] has the same target. Put plainly: Partial agonist activity at human high sensitive alpha4beta2 nAChR expressed in SH-EP1 cells assessed as 86Rb+ ion efflux by flip-plate technique relative to sazetidine-A. The data set is classed as functional, cell-based. A digest of the protocol:
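86Rb+ ion flux in SH-EP1 cells stably transfected with separate human α4 and β2 subunit cDNAs, expressing a mixture of high- and low-sensitivity α4β2 nAChRs. Cells kept at low passage (1−26). Efficacy at the HS form extrapolated relative to a reference agonist defined as a 100% full agonist.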

In data set [14] the target is T5, Neuronal acetylcholine receptor; alpha4/beta2. As to the kind of experiment: Displacement of [3H] epibatidine from rat alpha4beta2 nAChR by beta scintillation counting. The data set is classed as protein-complex assay.
For data set [15], the target named is Neuronal acetylcholine receptor; alpha4/beta4 (Rattus norvegicus, UniProt P09483+P12392). As to the kind of experiment: Displacement of [3H] epibatidine from rat alpha4beta4 nAChR by beta scintillation counting. The data set is classed as protein-complex assay.
Data set [16] is filed under the species Rattus norvegicus. As to the kind of experiment: Selectivity ratio of Ki for rat alpha3beta4 to Ki for rat alpha4beta2. In a few lines:
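Ki values from [3H]epibatidine competition binding at heterologously expressed rat nAChR subtypes, using the PDSP protocol; selectivity taken as the α3β4/α4β2 Ki ratio.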

In data set [17] the target is Neuronal acetylcholine receptor; alpha2/beta2 (Rattus norvegicus, UniProt P12389+P12390). As to the kind of experiment: Displacement of [3H] epibatidine from rat alpha2beta2 nAChR by beta scintillation counting. The data set is classed as protein-complex assay.
The target of data set [18] is Neuronal acetylcholine receptor subunit alpha-7 (Homo sapiens) (UniProt P36544). As to the kind of experiment: Displacement of [3H]epibatidine from human alpha7 nAChR expressed in SH-EP1 cells at 10 uM by beta scintillation counting. The class given is cell-based. A digest of the protocol:
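Membranes from SH-EP1 cells heterologously expressing human α7 nAChRs; test ligand at 10 μM competing with 10 nM [3H]epibatidine; protocol similar to the PDSP one.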

Data set [19] has as its target T3, Neuronal acetylcholine receptor; alpha3/beta4. As to the kind of experiment: Displacement of [3H] epibatidine from rat alpha3beta4 nAChR expressed in HEK293 cells by liquid scintillation counting. The class given is cell-based.
A short description of data set [20]: Drug uptake in BALB/cJ mouse brain at 1 mg/kg after 15 mins. The class given is ADME, organism-based. Conditions: read-out: Drug uptake. More on the design: dose 1 mg/kg.
Data set [21] has as its target T5, Neuronal acetylcholine receptor; alpha4/beta2. Put plainly: Displacement of [3H] epibatidine from rat alpha4beta2 nAChR expressed in HEK293 cells by liquid scintillation counting. The data set is classed as cell-based.
Data set [22] in a line: Drug uptake in BALB/cJ mouse brain at 3 mg/kg after 15 mins. The class given is ADME, organism-based. The arrangement: dose 3 mg/kg. The note with it: read-out: Drug uptake.
For data set [23], the target named is T5, Neuronal acetylcholine receptor; alpha4/beta2. As to the kind of experiment: Displacement of [3H] epibatidine from rat alpha4beta2* nAChR in rat forebrain by liquid scintillation counting.

Sequence of Neuronal acetylcholine receptor; alpha2/beta4 (P12389 whole entry): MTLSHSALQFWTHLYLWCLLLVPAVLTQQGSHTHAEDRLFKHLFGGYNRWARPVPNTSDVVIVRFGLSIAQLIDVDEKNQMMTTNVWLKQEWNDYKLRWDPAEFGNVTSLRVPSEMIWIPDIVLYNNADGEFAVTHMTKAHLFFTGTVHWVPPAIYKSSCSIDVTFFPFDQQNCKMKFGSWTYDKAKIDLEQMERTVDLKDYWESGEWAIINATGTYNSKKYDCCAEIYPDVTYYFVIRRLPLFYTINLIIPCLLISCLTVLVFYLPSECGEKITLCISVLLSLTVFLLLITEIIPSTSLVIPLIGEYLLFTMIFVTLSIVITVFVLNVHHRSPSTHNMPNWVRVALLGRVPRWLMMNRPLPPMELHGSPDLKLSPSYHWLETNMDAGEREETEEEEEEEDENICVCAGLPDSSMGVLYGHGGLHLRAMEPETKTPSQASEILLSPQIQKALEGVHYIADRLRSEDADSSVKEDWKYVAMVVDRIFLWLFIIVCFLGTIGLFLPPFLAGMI
Sequence of Neuronal acetylcholine receptor; alpha2/beta4 (P12392 whole entry): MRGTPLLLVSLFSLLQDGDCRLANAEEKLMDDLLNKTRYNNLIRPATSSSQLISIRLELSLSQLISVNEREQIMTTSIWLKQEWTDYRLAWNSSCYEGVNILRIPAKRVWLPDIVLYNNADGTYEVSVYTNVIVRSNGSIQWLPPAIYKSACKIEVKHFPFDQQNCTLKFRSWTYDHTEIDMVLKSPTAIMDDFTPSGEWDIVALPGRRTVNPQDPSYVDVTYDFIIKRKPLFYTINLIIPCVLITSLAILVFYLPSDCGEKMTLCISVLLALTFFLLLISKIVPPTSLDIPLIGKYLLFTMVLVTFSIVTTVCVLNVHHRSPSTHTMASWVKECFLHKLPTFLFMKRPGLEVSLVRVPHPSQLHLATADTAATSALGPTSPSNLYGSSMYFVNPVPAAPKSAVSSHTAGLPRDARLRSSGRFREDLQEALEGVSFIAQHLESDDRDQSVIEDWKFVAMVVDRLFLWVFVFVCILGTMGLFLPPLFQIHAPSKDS
Sequence of Neuronal acetylcholine receptor; alpha2/beta2 (P12389 whole entry): as the sequence (P12389 whole entry) above
Sequence of Neuronal acetylcholine receptor; alpha2/beta2 (P12390 whole entry): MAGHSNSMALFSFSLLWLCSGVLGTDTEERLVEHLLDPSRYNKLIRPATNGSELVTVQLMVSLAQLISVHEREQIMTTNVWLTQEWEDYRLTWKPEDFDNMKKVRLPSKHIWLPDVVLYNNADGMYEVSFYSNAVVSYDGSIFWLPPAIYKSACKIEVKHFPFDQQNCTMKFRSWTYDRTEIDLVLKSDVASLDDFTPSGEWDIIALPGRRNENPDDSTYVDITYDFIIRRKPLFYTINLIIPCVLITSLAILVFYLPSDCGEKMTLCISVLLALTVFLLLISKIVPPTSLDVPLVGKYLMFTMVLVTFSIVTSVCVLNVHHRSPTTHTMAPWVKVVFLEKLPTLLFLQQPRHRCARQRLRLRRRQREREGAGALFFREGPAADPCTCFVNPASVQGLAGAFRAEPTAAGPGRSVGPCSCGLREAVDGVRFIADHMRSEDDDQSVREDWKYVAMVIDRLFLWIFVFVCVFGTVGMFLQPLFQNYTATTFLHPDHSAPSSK
T4 sequence (P17787 whole entry): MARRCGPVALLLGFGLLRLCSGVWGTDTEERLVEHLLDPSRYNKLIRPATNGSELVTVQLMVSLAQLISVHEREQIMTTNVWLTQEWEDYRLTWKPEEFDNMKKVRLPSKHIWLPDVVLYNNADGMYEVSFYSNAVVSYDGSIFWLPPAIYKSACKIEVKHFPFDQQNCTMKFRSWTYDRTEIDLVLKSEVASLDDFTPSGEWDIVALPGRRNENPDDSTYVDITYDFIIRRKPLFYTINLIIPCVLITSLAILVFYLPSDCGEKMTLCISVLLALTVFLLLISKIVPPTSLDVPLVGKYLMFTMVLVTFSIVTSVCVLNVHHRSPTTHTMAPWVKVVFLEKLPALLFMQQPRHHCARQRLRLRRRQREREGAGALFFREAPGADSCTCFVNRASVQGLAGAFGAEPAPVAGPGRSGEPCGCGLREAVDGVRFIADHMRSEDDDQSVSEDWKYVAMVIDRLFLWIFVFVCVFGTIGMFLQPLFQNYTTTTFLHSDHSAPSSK
T4 sequence (P43681 whole entry): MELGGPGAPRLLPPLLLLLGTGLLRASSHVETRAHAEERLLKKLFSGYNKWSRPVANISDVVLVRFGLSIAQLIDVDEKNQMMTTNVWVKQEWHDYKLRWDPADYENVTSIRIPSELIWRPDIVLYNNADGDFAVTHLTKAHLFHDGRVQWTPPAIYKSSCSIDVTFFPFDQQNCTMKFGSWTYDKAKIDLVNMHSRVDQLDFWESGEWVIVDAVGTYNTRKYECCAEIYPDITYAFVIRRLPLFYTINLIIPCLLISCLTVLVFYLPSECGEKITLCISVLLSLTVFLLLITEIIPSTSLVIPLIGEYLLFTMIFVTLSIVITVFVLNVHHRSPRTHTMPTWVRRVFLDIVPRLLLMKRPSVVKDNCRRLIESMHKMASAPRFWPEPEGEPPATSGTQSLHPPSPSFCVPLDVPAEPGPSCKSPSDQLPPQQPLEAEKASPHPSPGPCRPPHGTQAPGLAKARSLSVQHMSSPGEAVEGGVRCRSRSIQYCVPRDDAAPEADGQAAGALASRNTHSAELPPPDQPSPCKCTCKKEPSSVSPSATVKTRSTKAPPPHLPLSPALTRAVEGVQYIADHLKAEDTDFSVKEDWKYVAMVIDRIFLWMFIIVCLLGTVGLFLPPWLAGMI
T1 sequence (P17787 whole entry, looked up): as the sequence (P17787 whole entry) above
T1 sequence (P30532 whole entry, looked up): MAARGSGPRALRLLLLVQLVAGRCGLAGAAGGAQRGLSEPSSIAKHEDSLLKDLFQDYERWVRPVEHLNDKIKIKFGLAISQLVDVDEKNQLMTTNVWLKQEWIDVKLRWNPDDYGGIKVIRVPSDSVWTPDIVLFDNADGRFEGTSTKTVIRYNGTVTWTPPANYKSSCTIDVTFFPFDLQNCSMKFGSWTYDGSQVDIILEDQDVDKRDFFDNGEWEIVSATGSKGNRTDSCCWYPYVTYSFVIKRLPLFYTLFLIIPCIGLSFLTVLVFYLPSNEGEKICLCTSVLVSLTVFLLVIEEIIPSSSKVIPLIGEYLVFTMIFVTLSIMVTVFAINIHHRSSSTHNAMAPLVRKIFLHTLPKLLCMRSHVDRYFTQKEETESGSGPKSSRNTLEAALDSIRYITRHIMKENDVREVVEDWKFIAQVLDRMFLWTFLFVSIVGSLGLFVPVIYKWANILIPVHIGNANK
T1 sequence (P30926 whole entry, looked up): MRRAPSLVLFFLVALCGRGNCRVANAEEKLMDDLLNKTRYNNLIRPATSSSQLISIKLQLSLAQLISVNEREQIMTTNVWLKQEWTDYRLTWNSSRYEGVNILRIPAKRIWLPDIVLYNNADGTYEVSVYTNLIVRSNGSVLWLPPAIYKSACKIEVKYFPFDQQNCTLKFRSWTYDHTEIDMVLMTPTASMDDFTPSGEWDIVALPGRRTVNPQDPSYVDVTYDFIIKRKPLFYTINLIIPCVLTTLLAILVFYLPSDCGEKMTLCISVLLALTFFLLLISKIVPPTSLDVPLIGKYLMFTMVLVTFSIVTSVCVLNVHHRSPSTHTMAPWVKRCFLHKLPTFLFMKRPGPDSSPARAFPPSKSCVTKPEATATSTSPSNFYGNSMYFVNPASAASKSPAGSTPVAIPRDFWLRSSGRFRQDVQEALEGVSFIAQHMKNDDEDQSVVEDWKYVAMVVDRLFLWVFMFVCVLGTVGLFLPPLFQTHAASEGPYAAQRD
T1 sequence (P32297 whole entry, looked up): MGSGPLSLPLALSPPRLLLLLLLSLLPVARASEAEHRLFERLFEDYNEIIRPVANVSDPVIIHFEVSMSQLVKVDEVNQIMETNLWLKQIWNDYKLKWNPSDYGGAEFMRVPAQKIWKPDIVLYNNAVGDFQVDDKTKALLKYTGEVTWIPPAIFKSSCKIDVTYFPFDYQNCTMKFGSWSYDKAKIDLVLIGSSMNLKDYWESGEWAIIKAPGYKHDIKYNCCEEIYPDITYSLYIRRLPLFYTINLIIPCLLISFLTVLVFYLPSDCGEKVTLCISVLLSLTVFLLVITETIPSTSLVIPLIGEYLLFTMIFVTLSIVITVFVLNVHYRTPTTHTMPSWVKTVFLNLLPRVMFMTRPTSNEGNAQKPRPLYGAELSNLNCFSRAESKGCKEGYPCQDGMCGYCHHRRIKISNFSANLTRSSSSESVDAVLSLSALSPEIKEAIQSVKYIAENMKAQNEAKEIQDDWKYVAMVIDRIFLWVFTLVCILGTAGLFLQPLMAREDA
Sequence of Neuronal acetylcholine receptor; alpha4/beta4 (P09483 whole entry): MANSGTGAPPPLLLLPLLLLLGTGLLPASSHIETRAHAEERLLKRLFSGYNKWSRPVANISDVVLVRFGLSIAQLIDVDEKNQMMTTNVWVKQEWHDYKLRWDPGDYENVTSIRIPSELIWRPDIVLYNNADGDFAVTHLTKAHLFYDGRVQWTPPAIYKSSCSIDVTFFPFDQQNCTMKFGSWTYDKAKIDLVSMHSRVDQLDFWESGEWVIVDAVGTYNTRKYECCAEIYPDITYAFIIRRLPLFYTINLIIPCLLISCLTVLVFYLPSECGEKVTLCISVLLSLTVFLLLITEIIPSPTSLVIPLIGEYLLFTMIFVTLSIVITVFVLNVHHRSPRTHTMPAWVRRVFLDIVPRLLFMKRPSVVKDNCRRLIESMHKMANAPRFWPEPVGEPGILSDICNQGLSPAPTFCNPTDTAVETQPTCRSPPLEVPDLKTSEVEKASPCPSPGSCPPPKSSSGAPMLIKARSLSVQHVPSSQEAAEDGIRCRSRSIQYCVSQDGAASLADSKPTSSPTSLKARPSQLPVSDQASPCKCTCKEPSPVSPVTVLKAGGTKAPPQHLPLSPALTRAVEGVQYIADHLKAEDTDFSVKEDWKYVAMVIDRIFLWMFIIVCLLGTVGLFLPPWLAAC
Sequence of Neuronal acetylcholine receptor; alpha4/beta4 (P12392 whole entry): as the sequence (P12392 whole entry) above
T5 sequence (P09483 whole entry): as the sequence (P09483 whole entry) above
T5 sequence (P12390 whole entry): as the sequence (P12390 whole entry) above

For `CN1CCC[C@H]1c1cccnc1`, the outcome in [1], in [2], in data set [3] and in data set [4] was inactive.

For `O=C(Nc1ccccc1)OCC[C@H]1C[C@@H]1c1cncc(OC[C@@H]2CCN2)c1`, the Ki in [5] was 8850 nM; in data set [7] it was 241 nM; in data set [8], 24.4 nM; in [10] it was 5.9 nM; in [14] it was 0.6 nM; in data set [15] it was 551 nM. Further, affinity in data set [17] was put at a Ki of 1.2 nM. Besides, in data set [6], the IC50 stood at 50.2 nM. The outcome in data set [1], in [2], in [3] and in data set [4] was inactive. Also, the Efficacy in data set [9] is 87%; in data set [11] it was 24%; in [13] it was 78%. Moreover, the 50% effective concentration (EC50) in [12] turned out to be 48.9 nM. Also, in data set [16], the Ratio Ki amounted to 14800.

`COCC[C@@H]1C[C@H]1c1cncc(OC[C@@H]2CCN2)c1`: the Ki was greater than 10000 nM in data set [5]; 405 nM in [7]; 20 nM in data set [8]; 6.2 nM in [10]; 0.6 nM in data set [14]; 96.5 nM in data set [15]. The molecule also returned a Ki in [17] of 0.5 nM. In addition, the IC50 in data set [6] turned out to be 50.4 nM. Also, the outcome in [1], in data set [2], in [3] and in [4] was inactive. The Efficacy in [9] was found to be 75%; in [11] it was 8%; in [13], 62%. In [12], the EC50 is 43.1 nM. The Ratio Ki in data set [16] was greater than 16700.

With `OCC[C@@H]1C[C@H]1c1cncc(OC[C@@H]2CCN2)c1`, the Ki in data set [5] is 1040 nM; in [7], 65 nM; in data set [8], 17 nM; in data set [10] it was 3.7 nM; in data set [14], 0.7 nM; in [15] it was 29 nM. Also, in data set [17], the affinity corresponds to a Ki of 0.5 nM. The IC50 in [6] amounted to 50.9 nM. Further, the result in data set [1], in [2], in data set [3] and in data set [4] was inactive. The results for the Efficacy in data set [9], in data set [11] and in [13] were 69%, 10% and 65%, respectively. Also, the EC50 in [12] is 34.6 nM. Besides, in data set [16], the Ratio Ki came to 1500.

In data set [18], `O=C(OCC[C@H]1C[C@@H]1c1cncc(OC[C@@H]2CCN2)c1)N1CCCC1` had a %max of 30%. Besides, the Ki in [5] was greater than 10000 nM; in data set [7], 2330 nM; in data set [8], 21.5 nM; in [10], 4 nM; in data set [14], 0.8 nM; in data set [15] it was 162 nM. Further, the Ki in data set [17] stood at 1.5 nM. The IC50 in [6] amounted to 48.5 nM. Further, the outcome in [1], in data set [2], in data set [3] and in [4] was inactive. The Efficacy in [9] amounted to 84%; in [11] it was 23%; in data set [13] it was 69%. Moreover, the EC50 in data set [12] turned out to be 44.4 nM. Moreover, the Ratio Ki in data set [16] is greater than 100000.

Consider `CN(C)C(=O)OCC[C@H]1C[C@@H]1c1cncc(OC[C@@H]2CCN2)c1`, for which the Ki in data set [5] is greater than 10000 nM; in data set [7], 261 nM; in data set [8], 15 nM; in data set [10] it was 2.1 nM; in [14] it was 0.4 nM; in data set [15] it was 281 nM. In data set [17], this molecule yielded a Ki of 0.3 nM. The IC50 in [6] stood at 19.1 nM. Besides, the result in data set [1], in [2], in [3] and in [4] was inactive. Besides, the Efficacy in data set [9] was 85%; in [11] it was 15%; in data set [13], 71%. Also, the EC50 in [12] came out at 18.2 nM. Also, the Ratio Ki in data set [16] was greater than 100000.

Turning to `O=C(NC1CC1)OCC[C@H]1C[C@@H]1c1cncc(OC[C@@H]2CCN2)c1`, the Ki in data set [5] was greater than 10000 nM; in [7] it was 720 nM; in data set [8] it was 16 nM; in data set [10], 2.4 nM; in data set [14] it was 0.7 nM; in [15] it was 234 nM. The Ki in [17] was determined as 0.9 nM. The half-inhibitory concentration (IC50) in data set [6] amounted to 19.6 nM. Also, the outcome in [1], in data set [2], in data set [3] and in data set [4] was inactive. For the same molecule, the Efficacy in [9] came out at 82%; in data set [11], 27%; in data set [13], 80%. Further, the EC50 in [12] turned out to be 23.3 nM. Besides, the Ratio Ki in [16] is greater than 100000.

With `OCCCCC#Cc1cncc(OC[C@@H]2CCN2)c1`, in data set [6], the IC50 is 4.8 nM. Besides, the outcome in [1], in data set [2], in data set [3] and in [4] was inactive. Moreover, the Ki worked out at 1000 nM in data set [19], 0.4 nM in [21] and 0.9 nM in data set [23]. For the same molecule, the results for the Efficacy in data set [9], in data set [11] and in [13] were 63%, 55% and 100%, respectively. Also, the concentration at 0.25 h came out at 3 ng/g in data set [20] and 10 ng/g in data set [22]. The half-maximal effective concentration (EC50) in data set [12] was determined as 5.8 nM. Besides, in data set [16], the Ratio Ki amounted to 24000.
